Measurements reported in ChEMBL document CHEMBL1126175, “Synthesis and antibacterial activity of new tetracyclic quinolone antibacterials” (J Med Chem, 1992).
Values after ≈ are worked out from the molar mass of the structure shown.

Assays:
Staphylococcus aureus [1] = assay: In vitro antibacterial activity against staphylococcus aureus FDA 209P JC-1,Sa(F)(gram-positive); type: functional
How it was run: (§1)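 MIC by serial 2-fold agar dilution on Mueller–Hinton agar; inoculum about 10^6 CFU/mL; MIC taken as lowest concentration preventing visible growth after 18 h at 37 °C.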

Pseudomonas aeruginosa [2] = assay: In vitro antibacterial activity against Pseudomonas aeruginosa IFO 3445,Pa(I),(gram-negative); type: functional; how it was run: as §1
Pseudomonas aeruginosa [3] = assay: In vitro antibacterial activity against Pseudomonas aeruginosa E-2,Pa(E),(gram-negative); type: functional; how it was run: as §1
[4] = test system: Staphylococcus epidermidis; assay: In vitro antibacterial activity against staphylococcus epidermidis IAM 1296, (gram-positive); type: functional; how it was run: as §1
Staphylococcus aureus [5] = assay: In vitro antibacterial activity against staphylococcus aureus IID 803,(gram-positive); type: functional; how it was run: as §1
Enterococcus faecalis = assay: In vitro antibacterial activity against Enterococcus faecalis IID 682,[…],(gram-positive); type: functional; how it was run: as §1
Klebsiella pneumoniae = assay: In vitro antibacterial activity against klebsiella pneumoniae B54,Kp,(gram-negative); type: functional
Escherichia coli [6] = assay: In vitro antibacterial activity against Escherichia coli NIHJ JC-2,(gram-negative)
Escherichia coli [7] = assay: In vitro antibacterial activity against Escherichia coli KC-14, Ec(K), (gram-negative); type: functional; how it was run: as §1
Escherichia coli [8] = assay: In vitro antibacterial activity was measured against nalidixic acid resistant strain 6 from Escherichia coli KC-14; type: functional
How it was run: (§2)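 MIC by serial 2-fold agar dilution on Mueller–Hinton agar, inoculum about 10^6 CFU/mL. Plates were incubated 37 °C for 18 h. MIC was the lowest concentration preventing visible growth.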

Escherichia coli [9] = assay: In vitro antibacterial activity was measured against nalidixic acid resistant strain 1 from Escherichia coli KC-14; type: functional; how it was run: as §2
Escherichia coli [10] = assay: In vitro antibacterial activity was measured against nalidixic acid resistant strain 5 from Escherichia coli KC-14; type: functional; how it was run: as §2
Escherichia coli [11] = assay: In vitro antibacterial activity was measured against nalidixic acid resistant strain 4 from Escherichia coli KC-14; type: functional; how it was run: as §2
Escherichia coli [12] = assay: In vitro antibacterial activity was measured against nalidixic acid resistant strain 7 from Escherichia coli KC-14; type: functional; how it was run: as §2
Pseudomonas aeruginosa [13] = assay: The effect on systematic infection in mice infected with Pseudomonas aeruginosa E-2, administered perorally; type: functional
Escherichia coli [14] = assay: In vitro antibacterial activity was measured against nalidixic acid resistant strain 3 from Escherichia coli KC-14; type: functional; how it was run: as §2
Escherichia coli [15] = assay: In vitro antibacterial activity was measured against nalidixic acid resistant strain 2 from Escherichia coli KC-14; type: functional; how it was run: as §2
Staphylococcus aureus [16] = assay: The effect on systematic infection in mice infected with Staphylococcus aureus IID 803, administered perorally; type: functional
How it was run: (§3)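 Male ddY mice (20–22 g), five per group, received 0.5 mL bacterial dilution intraperitoneally at 35 or 500 times the 50% lethal dose. Compound was given orally 1 h postinfection, suspended in 0.5% sodium (carboxymethyl)cellulose or dissolved in sterile distilled water. Survival was scored after 1 week. Oral ED50 was reported with 95% confidence limits.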

Escherichia coli [17] = assay: The effect on systematic infection in mice infected with Escherichia coli KC-14, administered perorally; type: functional; how it was run: as §3
Pseudomonas aeruginosa [18] = assay: The effect on systematic infection in mice infected with Pseudomonas aeruginosa, administered perorally; type: functional; how it was run: as §3

MIC (Staphylococcus aureus [1]) [µg/mL]	MIC (Pseudomonas aeruginosa [2]) [µg/mL]	MIC (Pseudomonas aeruginosa [3]) [µg/mL]	MIC [4] [µg/mL]	MIC (Staphylococcus aureus [5]) [µg/mL]	MIC (Enterococcus faecalis) [µg/mL]	MIC (Klebsiella pneumoniae) [µg/mL]	MIC (Escherichia coli [6]) [µg/mL]	MIC (Escherichia coli [7]) [µg/mL]	SMILES	MIC (Escherichia coli [8]) [µg/mL]	MIC (Escherichia coli [9]) [µg/mL]	MIC (Escherichia coli [10]) [µg/mL]	MIC (Escherichia coli [11]) [µg/mL]	MIC (Escherichia coli [12]) [µg/mL]	ED50 (Pseudomonas aeruginosa [13]) [mg/kg]	MIC (Escherichia coli [14]) [µg/mL]	MIC (Escherichia coli [15]) [µg/mL]	ED50 (Staphylococcus aureus [16]) [mg/kg]	ED50 (Escherichia coli [17]) [mg/kg]	ED50 (Pseudomonas aeruginosa [18]) [µg/mL]
> 100	> 100	> 100	> 100	> 100	> 100	> 100	> 100	> 100	CN1CCN(c2c(F)cc3c(=O)c(S(=O)(=O)O)c4scc5n4c3c2OC5)CC1	–	–	–	–	–	–	–	–	–	–	–
0.1 (≈ 0.267 µM)	12.5 (≈ 33.4 µM)	6.25 (≈ 16.7 µM)	0.2 (≈ 0.534 µM)	0.1 (≈ 0.267 µM)	1.56 (≈ 4.17 µM)	1.56 (≈ 4.17 µM)	0.78 (≈ 2.08 µM)	3.13 (≈ 8.36 µM)	O=C(O)c1c(=O)c2cc(F)c(N3CCCCC3)c3c2n2c(csc12)CO3	–	–	–	–	–	–	–	–	–	–	–
> 100	> 100	> 100	> 100	> 100	> 100	> 100	> 100	> 100	CN1CCN(c2c(F)cc3c(=O)cc4scc5n4c3c2OC5)CC1	–	–	–	–	–	–	–	–	–	–	–
0.1	0.78	0.78	0.2	0.1	0.39	0.1	0.1	0.1	CN1CCN(c2c(F)cc3c(=O)c(C(=O)O)c4scc5n4c3c2OC5)CC1.Cl	0.39	1.56	0.39	0.2	0.2	17.7	0.39	3.13	8.1	1.01	–
0.025 (≈ 0.0694 µM)	1.56 (≈ 4.33 µM)	1.56 (≈ 4.33 µM)	0.05 (≈ 0.139 µM)	0.05 (≈ 0.139 µM)	0.2 (≈ 0.555 µM)	0.2 (≈ 0.555 µM)	0.2 (≈ 0.555 µM)	0.2 (≈ 0.555 µM)	O=C(O)c1c(=O)c2cc(F)c(N3CCCC3)c3c2n2c(csc12)CO3	–	–	–	–	–	–	–	–	–	–	–
1.56 (≈ 3.98 µM)	> 25	> 25	> 25	1.56 (≈ 3.98 µM)	> 25	1.56 (≈ 3.98 µM)	3.13 (≈ 7.98 µM)	3.13 (≈ 7.98 µM)	O=C(O)c1c(=O)c2cc(F)c(N3C[C@H](O)[C@@H](O)C3)c3c2n2c(csc12)CO3	–	–	–	–	–	–	–	–	–	–	–
0.2 (≈ 0.479 µM)	25 (≈ 59.9 µM)	3.13 (≈ 7.5 µM)	0.1 (≈ 0.24 µM)	0.2 (≈ 0.479 µM)	0.39 (≈ 0.934 µM)	0.39 (≈ 0.934 µM)	–	0.39 (≈ 0.934 µM)	CCNCC1CCN(c2c(F)cc3c(=O)c(C(=O)O)c4scc5n4c3c2OC5)C1 (configuration not stated)	–	–	–	–	–	–	–	–	–	–	–
0.78 (≈ 2.44 µM)	1.56 (≈ 4.87 µM)	1.56 (≈ 4.87 µM)	3.13 (≈ 9.77 µM)	0.78 (≈ 2.44 µM)	3.13 (≈ 9.77 µM)	0.1 (≈ 0.312 µM)	0.2 (≈ 0.624 µM)	0.2 (≈ 0.624 µM)	CCn1cc(C(=O)O)c(=O)c2cc(F)c(N3CCNCC3)nc21 [ENOXACIN]	–	–	–	–	–	–	–	–	–	–	–
3.13 (≈ 8.04 µM)	6.25 (≈ 16.1 µM)	6.25 (≈ 16.1 µM)	12.5 (≈ 32.1 µM)	1.56 (≈ 4.01 µM)	3.13 (≈ 8.04 µM)	1.56 (≈ 4.01 µM)	1.56 (≈ 4.01 µM)	1.56 (≈ 4.01 µM)	O=C1CN(c2c(F)cc3c(=O)c(C(=O)O)c4scc5n4c3c2OC5)CCN1	–	–	–	–	–	–	–	–	–	–	–
0.2 (≈ 0.479 µM)	6.25 (≈ 15 µM)	6.25 (≈ 15 µM)	0.78 (≈ 1.87 µM)	0.1 (≈ 0.24 µM)	0.78 (≈ 1.87 µM)	1.56 (≈ 3.74 µM)	1.56 (≈ 3.74 µM)	1.56 (≈ 3.74 µM)	CC(=O)NC1CCN(c2c(F)cc3c(=O)c(C(=O)O)c4scc5n4c3c2OC5)C1 (configuration not stated)	–	–	–	–	–	–	–	–	–	–	–
0.2 (≈ 0.533 µM)	0.78 (≈ 2.08 µM)	0.78 (≈ 2.08 µM)	0.78 (≈ 2.08 µM)	0.39 (≈ 1.04 µM)	0.78 (≈ 2.08 µM)	0.1 (≈ 0.266 µM)	0.2 (≈ 0.533 µM)	0.1 (≈ 0.266 µM)	NC1CCN(c2c(F)cc3c(=O)c(C(=O)O)c4scc5n4c3c2OC5)C1 (configuration not stated)	–	–	–	–	–	–	–	–	–	–	–

SMILES	MIC (Staphylococcus aureus [1]) [µg/mL]	MIC (Pseudomonas aeruginosa [2]) [µg/mL]	MIC (Pseudomonas aeruginosa [3]) [µg/mL]	MIC [4] [µg/mL]	MIC (Staphylococcus aureus [5]) [µg/mL]	MIC (Enterococcus faecalis) [µg/mL]	MIC (Klebsiella pneumoniae) [µg/mL]	MIC (Escherichia coli [6]) [µg/mL]	MIC (Escherichia coli [7]) [µg/mL]	MIC (Escherichia coli [8]) [µg/mL]	MIC (Escherichia coli [9]) [µg/mL]	MIC (Escherichia coli [10]) [µg/mL]	MIC (Escherichia coli [11]) [µg/mL]	MIC (Escherichia coli [12]) [µg/mL]	ED50 (Pseudomonas aeruginosa [13]) [mg/kg]	MIC (Escherichia coli [14]) [µg/mL]	MIC (Escherichia coli [15]) [µg/mL]	ED50 (Staphylococcus aureus [16]) [mg/kg]	ED50 (Escherichia coli [17]) [mg/kg]	ED50 (Pseudomonas aeruginosa [18]) [µg/mL]
CC1COc2c(N3CCNCC3)c(F)cc3c(=O)c(C(=O)O)cn1c23 (configuration not stated)	0.39 (≈ 1.12 µM)	1.56 (≈ 4.49 µM)	1.56 (≈ 4.49 µM)	0.78 (≈ 2.25 µM)	0.39 (≈ 1.12 µM)	1.56 (≈ 4.49 µM)	0.1 (≈ 0.288 µM)	0.1 (≈ 0.288 µM)	0.1 (≈ 0.288 µM)	0.78 (≈ 2.25 µM)	6.25 (≈ 18 µM)	0.78 (≈ 2.25 µM)	0.39 (≈ 1.12 µM)	0.39 (≈ 1.12 µM)	–	0.78 (≈ 2.25 µM)	6.25 (≈ 18 µM)	11.5	1.1	22.9 (≈ 65.9 µM)
